Measurements published in ChEMBL document CHEMBL1157669, “New oligo-beta-(1,3)-glucan derivatives as immunostimulating agents” (Bioorg Med Chem, 2010).
Calls of active or inactive are those of the source. No cut-off for these calls is given here.

Experiments:
Mus musculus [1] = assay: Immunostimulatory activity in BALB/c mouse assessed as increase in granulocyte count in peripheral blood at 100 ug, ip after 24 hrs; assay type: functional, organism-based
[2] = Cytotoxicity against human skin fibroblast assessed as effect on cell growth at 0.1 to 25 uM after 24 to 48 hrs by Hoechst 3342 staining-based imaging analysis
In short: (§1)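 Human tumour lines (liver, colon, prostate, breast, lung) and resting normal diploid skin fibroblasts were grown per supplier guidance. 4×10³ cells/well attached for 24 h, then were exposed to increasing compound concentrations for 1 and 2 days. Cells were fixed in 4% paraformaldehyde, nuclei stained with Hoechst 3342, and counted by automated imaging from four pictures per well.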

Mus musculus [3] = assay: Immunostimulatory activity in BALB/c mouse assessed as induction of peripheral blood monocyte phagocytosis at 100 ug, ip after 24 hrs; assay type: functional, organism-based
In short: (§2)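 Female BALB/c mice (6–8 weeks) were injected ip with oligosaccharide 24 h before the test. Heparinised (5 IU/mL) orbital plexus blood was incubated with synthetic HEMA microspheres. Two smears from two parallel samples were stained with Accustain. Monocytes and granulocytes holding three or more particles were scored positive. Mean ± SD; P <0.05.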

Caco-2 = assay: Cytotoxicity against human Caco-2 cells assessed as effect on cell growth at 0.1 to 25 uM after 24 to 48 hrs by Hoechst 3342 staining-based imaging analysis; conditions: caco-2, 25 µM; in short: as §1
[4] = Cytotoxicity against human NCI/ADR cells assessed as effect on cell growth at 0.1 to 25 uM after 24 to 48 hrs by Hoechst 3342 staining-based imaging analysis; in short: as §1
Mus musculus [5] = assay: Immunostimulatory activity in BALB/c mouse assessed as influx of macrophages into peritoneal cavity at 100 ug, ip after 24 hrs; assay type: functional, organism-based
In short: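 Female BALB/c mice (6–8 weeks) got one ip injection of sample. Peritoneal cavity cells were collected and percentages of macrophages, lymphocytes and mast cells scored. Values are the mean of three independent experiments ± SD.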

Mus musculus [6] = species: Mus musculus; assay: Immunostimulatory activity in BALB/c mouse splenocytes assessed as induction of IL2 production at 100 ug after 72 hrs; assay type: functional, organism-based; conditions: Splenocyte
In short: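 Spleen cells came from female BALB/c mice (6–8 weeks) injected ip with oligosaccharide; controls were PBS-injected mice. Cells were plated at 2×10⁶/mL in RPMI-1640 with 5% FCS, with Concanavalin A added to positive-control wells. After 72 h at 37 °C and 5% CO₂, supernatant IL-2 was measured with a Quantikine mouse IL-2 kit. Mean of three independent experiments ± SD.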

HCT-116 = assay: Cytotoxicity against human HCT116 cells assessed as effect on cell growth at 0.1 to 25 uM after 24 to 48 hrs by Hoechst 3342 staining-based imaging analysis; conditions: hct-116, 25 µM; in short: as §1
[7] = Cytotoxicity against human HuH7 cells assessed as effect on cell growth at 0.1 to 25 uM after 24 to 48 hrs by Hoechst 3342 staining-based imaging analysis; conditions: huh-7, 25 µM; in short: as §1
Mus musculus [8] = assay: Immunostimulatory activity in BALB/c mouse assessed as induction of peripheral blood granulocyte phagocytosis at 100 ug, ip after 24 hrs; assay type: functional, organism-based; in short: as §2
PC-3 = assay: Cytotoxicity against human PC3 cells assessed as effect on cell growth at 0.1 to 25 uM after 24 to 48 hrs by Hoechst 3342 staining-based imaging analysis; conditions: pc-3, 25 µM; in short: as §1
Mus musculus [9] = assay: Immunostimulatory activity in BALB/c mouse assessed as decrease in lymphocyte count in peripheral blood at 100 ug, ip after 24 hrs; assay type: functional, organism-based
Mus musculus [10] = assay: Immunostimulatory activity in BALB/c mouse assessed as induction of peritoneal macrophage phagocytosis at 100 ug, ip after 24 hrs; assay type: functional, organism-based
In short: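 Oligosaccharide was given ip to female BALB/c mice (6–8 weeks) 24 h before harvest. Peritoneal macrophages were isolated, diluted to 1×10⁷ in RPMI-1640 with 5% fetal calf serum, and incubated with HEMA microspheres. Smears were stained with Accustain, and phagocytosis was scored with differential counts; cells with three or more particles counted positive.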

OC[C@H]1O[C@@H](O[C@@H]2[C@@H](O)[C@H](O[C@@H]3[C@@H](O)[C@H](O[C@@H]4[C@@H](O)[C@H](O[C@H]5[C@H](O)[C@@H](CO)OC(O)[C@H]5O)O[C@H](CO)[C@H]4O)O[C@H](CO)[C@H]3O)O[C@H](CO)[C@H]2O)[C@H](O)[C@@H](O)[C@@H]1O (some centres not stated)
Activity (Mus musculus [1]): Active
Activity [2]: Non-toxic
Activity (Mus musculus [3]): Active
Activity (Caco-2): Non-toxic
Activity [4]: Non-toxic
Activity (Mus musculus [5]): Active
Activity (Mus musculus [6]): Active
Activity (HCT-116): Non-toxic
Activity [7]: Non-toxic
Activity (Mus musculus [8]): Active
Activity (PC-3): Non-toxic
Activity (Mus musculus [9]): Active
Activity (Mus musculus [10]): Active

OC[C@H]1O[C@@H](O[C@@H]2[C@@H](O)[C@H](O[C@@H]3[C@@H](O)[C@H](O[C@@H]4[C@@H](O)[C@H](O[C@@H]5[C@@H](O)[C@H](O[C@@H]6[C@@H](O)[C@H](O[C@@H]7[C@@H](O)[C@H](O)O[C@H](CO)[C@H]7O)O[C@H](CO)[C@H]6O)O[C@H](CO)[C@H]5O)O[C@H](CO)[C@H]4O)O[C@H](CO)[C@H]3O)O[C@H](CO)[C@H]2O)[C@H](O)[C@@H](O)[C@@H]1O
Activity (Mus musculus [1]): Active
Activity (Mus musculus [3]): Active
Activity (Mus musculus [5]): Active
Activity (Mus musculus [8]): Active
Activity (Mus musculus [9]): Active
Activity (Mus musculus [10]): Active

OC[C@H]1O[C@@H](O[C@@H]2[C@@H](O)[C@H](O[C@@H]3[C@@H](O)[C@H](O[C@@H]4[C@@H](O)[C@H](O[C@@H]5[C@@H](O)[C@H](O)O[C@H](CO)[C@H]5O)O[C@H](CO)[C@H]4O)O[C@H](CO)[C@H]3O)O[C@H](CO)[C@H]2O)[C@H](O)[C@@H](O)[C@@H]1O
Activity (Mus musculus [1]): Active
Activity (Mus musculus [3]): Active
Activity (Mus musculus [5]): Active
Activity (Mus musculus [8]): Active
Activity (Mus musculus [9]): Active
Activity (Mus musculus [10]): Active

OC[C@H]1O[C@@H](O[C@@H]2[C@@H](O)[C@H](O[C@@H]3[C@@H](O)[C@H](O[C@@H]4[C@@H](O)[C@H](O[C@@H]5[C@@H](O)[C@H](O[C@H]6[C@H](O)[C@@H](CO)OC(O)[C@H]6O)O[C@H](CO)[C@H]5O)O[C@H](CO)[C@H]4O)O[C@H](CO)[C@H]3O)O[C@H](CO)[C@H]2O)[C@H](O)[C@@H](O)[C@@H]1O (some centres not stated)
Activity (Mus musculus [1]): Active
Activity [2]: Non-toxic
Activity (Mus musculus [3]): Active
Activity (Caco-2): Non-toxic
Activity [4]: Non-toxic
Activity (Mus musculus [5]): Active
Activity (HCT-116): Non-toxic
Activity [7]: Non-toxic
Activity (Mus musculus [8]): Active
Activity (PC-3): Non-toxic
Activity (Mus musculus [9]): Active
Activity (Mus musculus [10]): Active
